In ChEMBL document CHEMBL1128532, “Antidiabetic agents: a new class of reversible carnitine palmitoyltransferase I inhibitors” (J Med Chem, 1995):
Values joined by “and” are separate entries in the source; they are usually repeats but may differ in a detail not shown here. Equal entries are not always repeated.

Tests used:
Rattus norvegicus [1] = species on record: Rattus norvegicus; assay: Inhibition of production of ketones in rat liver hepatocytes from 18 hr fasted rats; type: functional; settings: Hepatocyte
How it was run: (§1)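 Fatty acid oxidation was read as the fall in ketone production, tested in rat liver homogenates and in hepatocytes isolated from 18 h fasted rats. IC50 ± SE was taken from concentration-response data. Where no reasonable dose response was seen, the highest dose tested is given instead.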

Rattus norvegicus [2] = species on record: Rattus norvegicus; assay: Inhibition of production of ketones in rat liver homogenates; type: functional; how it was run: as §1
Rattus norvegicus [3] = assay: Blood glucose level in NIDDM rats after 11 days of treatment at a dose 21.9 […] Blood samples taken 6 hr post-dose in a 6 hr fasted state; type: functional
How it was run: (§2)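 NIDDM model: fat-fed, low-dose streptozotocin-treated rats. Oral gavage once daily for 11 days at 0 to 87.5 mg/kg/d. Blood sampled 6 h post-dose, with rats in a 6 h fasted state. Blood glucose reported in mg/dL as mean ± error. Significance tested against vehicle control (p<0.05, p<0.01).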

Rattus norvegicus [4] = assay: Blood glucose level in NIDDM rats after 11 days of treatment at a dose 0 mg/kg/d Blood samples taken 6 hr post-dose in a 6 hr fasted state; type: functional; how it was run: as §2
Rattus norvegicus [5] = assay: Blood glucose level in NIDDM rats after 11 days of treatment at a dose 21.9 mg/kg/d Blood samples taken 6 hr post-dose in a 6 hr fasted state; type: functional; how it was run: as §2
Rattus norvegicus [6] = assay: Blood glucose level in NIDDM rats after 11 days of treatment at a dose 32.9 mg/kg/d Blood samples taken 6 hr post-dose in a 6 hr fasted state; type: functional; how it was run: as §2
[7] = target: T1, Carnitine O-palmitoyltransferase 1, liver isoform (Rattus norvegicus, UniProt P32198); assay: In vitro inhibition of carnitine palmitoyltransferase I with respect to palmitoyl CoA in rat
T1 sequence (P32198 whole entry): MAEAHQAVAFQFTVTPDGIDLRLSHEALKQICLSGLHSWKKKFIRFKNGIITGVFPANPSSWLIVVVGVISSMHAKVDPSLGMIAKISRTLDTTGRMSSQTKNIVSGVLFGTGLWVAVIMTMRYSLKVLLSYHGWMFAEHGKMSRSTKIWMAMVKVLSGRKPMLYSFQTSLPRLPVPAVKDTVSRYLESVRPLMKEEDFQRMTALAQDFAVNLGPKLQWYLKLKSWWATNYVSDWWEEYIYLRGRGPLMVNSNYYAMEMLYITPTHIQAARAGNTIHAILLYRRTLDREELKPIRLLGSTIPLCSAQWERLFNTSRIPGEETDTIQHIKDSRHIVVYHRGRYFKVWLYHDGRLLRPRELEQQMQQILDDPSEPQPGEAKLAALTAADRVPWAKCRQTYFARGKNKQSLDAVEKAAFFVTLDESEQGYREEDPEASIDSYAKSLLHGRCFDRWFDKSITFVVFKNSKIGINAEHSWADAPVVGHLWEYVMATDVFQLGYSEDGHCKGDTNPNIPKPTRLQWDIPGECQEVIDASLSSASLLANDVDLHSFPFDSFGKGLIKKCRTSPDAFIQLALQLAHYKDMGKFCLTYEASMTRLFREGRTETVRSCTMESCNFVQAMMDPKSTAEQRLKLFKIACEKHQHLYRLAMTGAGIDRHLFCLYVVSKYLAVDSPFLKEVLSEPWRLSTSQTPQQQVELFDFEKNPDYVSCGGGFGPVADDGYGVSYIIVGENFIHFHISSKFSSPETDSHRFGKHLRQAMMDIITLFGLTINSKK

Rattus norvegicus [8] = species on record: Rattus norvegicus; assay: Blood glucose level in NIDDM rats after 11 days of treatment Blood samples taken 6 hr post-dose in a 6 hr fasted state.; type: functional; how it was run: as §2

SMILES	IC50 (Rattus norvegicus [2]) [µM]	IC50 (Rattus norvegicus [1]) [µM]	also measured
CCCCCCCCCCCCCCOP(=O)([O-])O[C@@H](CC(=O)O)C[N+](C)(C)C	> 300	220	
CCCCCCCCCCCCCCOP(=O)([O-])N[C@H](CC(=O)O)C[N+](C)(C)C	24	46	
CCCCCCCCCCCCCCOP(=O)([O-])O[C@H](CC(=O)O)C[N+](C)(C)C	28	3.4	Glucose level (Rattus norvegicus [3]): 164 mg/dL; Glucose level (Rattus norvegicus [4]): 197 mg/dL; Glucose level (Rattus norvegicus [5]): 164 mg/dL; Glucose level (Rattus norvegicus [6]): 179 mg/dL and 93 mg/dL; Ki [7]: 3.6 µM; Glucose level (Rattus norvegicus [8]): 197 mg/dL
CCCCCCCCCCCCCCCP(=O)([O-])NC(CC(=O)O)C[N+](C)(C)C (configuration not stated)	> 100	> 300	

Further lines, with some results ahead:

IC50 (Rattus norvegicus [2]) [µM]	SMILES	IC50 (Rattus norvegicus [1]) [µM]	also measured
> 300	CCCCCCCCCCCCCCP(=O)([O-])CC(CC(=O)O)C[N+](C)(C)C (configuration not stated)	> 300	
1.3	CCCCCCCCCCCCCCCC(=O)NC(CC(=O)[O-])C[N+](C)(C)C (configuration not stated)	1.2	
36	CCCCCCCCCCCCCCCP(=O)([O-])O[C@H](CC(=O)O)C[N+](C)(C)C	3	
> 100	CCCCCCCCCCCCCCCP(=O)([O-])O[C@@H](CC(=O)O)C[N+](C)(C)C	> 300	
